# Experiments:
# HL-60 = test: Cytotoxicity against human HL60 cells after 48 hrs by MTT assay; type: functional, cell-based; conditions: HL-60, 48 h
# In short: (§1)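 ECACC cells; leukemias in RPMI 1640, MCF-7 and HT-29 in DMEM, each with 10% heat-inactivated FBS plus penicillin/streptomycin, 37 °C, 5% CO2. 8 × 10^3 cells/well seeded, compounds added after 24 h at 10^-7 to 10^-3 M (DMSO diluted in medium) for 48 h. MTT 2 h, formazan dissolved in DMSO, A560 against untreated control. IC50 from concentration–response curves, mean ± SD of at least three experiments.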
# MCF7 = test: Cytotoxicity against human MCF7 cells after 48 hrs by MTT assay; type: functional, cell-based; conditions: MCF7, 48 h; in short: as §1
# NALM-6 = test: Cytotoxicity against human NALM6 cells after 48 hrs by MTT assay; type: functional, cell-based; conditions: NALM-6, 48 h; in short: as §1
# HT-29 = test: Cytotoxicity against human HT-29 cells after 48 hrs by MTT assay; type: functional, cell-based; conditions: HT-29, 48 h; in short: as §1
# Enterococcus faecalis = test: Antibacterial activity against Enterococcus faecalis ATCC 29212 after 24 hrs by broth microdilution assay; type: functional; conditions: ATCC 29212, 24 h
# In short: (§2)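 MIC by broth microdilution per CLSI, compounds from 20.0 mg/mL DMSO stocks tested at 3.125–400.0 µg/mL (eight twofold dilutions) in Mueller-Hinton broth or RPMI-1640. MIC is the concentration that inhibits growth during 24 h culture, turbidity equal to blank A600 (0.06). Highest final DMSO 2.0%.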
# Staphylococcus aureus [1] = test: Antibacterial activity against methicillin-sensitive Staphylococcus aureus ATCC 29213 after 24 hrs by broth microdilution assay; type: functional; conditions: ATCC 29213, 24 h
# In short: (§3)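 Broth microdilution in Mueller-Hinton broth, compounds from 20.0 mg/mL DMSO stocks tested over 3.125–400.0 µg/mL (eight twofold dilutions), DMSO at most 2.0% final. MIC is the lowest concentration inhibiting growth over 24 h culture, with turbidity equal to the A600 of a medium blank (0.06). Run under CLSI guidance with ATCC quality-control strains.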
# Staphylococcus aureus [2] = test: Antibacterial activity against methicillin-sensitive Staphylococcus aureus ATCC 29213 incubated for 24 hrs followed by washout measured after 24 hrs by broth microdilution assay; type: functional; conditions: ATCC 29213, 24 h
# In short: (§4)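 MBC: after the 24 h broth microdilution MIC run (3.125–400.0 µg/mL in Mueller-Hinton broth, DMSO at most 2.0%), 10 µL from the MIC, 2× MIC and 4× MIC wells was subcultured into compound-free broth for 24 h. MBC is the lowest concentration with no visible growth, i.e. at least 99.9% kill of the original inoculum; bactericidal if MBC is at most 4× MIC.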
# Staphylococcus aureus [3] = test: Antibacterial activity against methicillin-resistant Staphylococcus aureus D5 patient isolate incubated for 24 hrs followed by washout measured after 24 hrs by broth microdilution assay; type: functional; conditions: D5, 24 h; in short: as §4
# HUVEC = test: Cytotoxicity against human HUVEC cells after 48 hrs by MTT assay; type: cell-based
# In short: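 HUVECs cultured as the supplier directs, used at passages 3–8, 37 °C, 5% CO2. Seeded at 8 × 10^3/well, treated after 24 h with compounds at 10^-7 to 10^-3 M (DMSO diluted in complete medium) for 48 h. MTT 2 h, DMSO-solubilized formazan read at 560 nm against untreated cells. IC50 from concentration–response curves, at least three experiments.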
# Staphylococcus aureus [4] = test: Antibacterial activity against methicillin-resistant Staphylococcus aureus A7 patient isolate incubated for 24 hrs followed by washout measured after 24 hrs by broth microdilution assay; type: functional; conditions: A7, 24 h; in short: as §4
# Staphylococcus aureus [5] = test: Antibacterial activity against methicillin-resistant Staphylococcus aureus A3 patient isolate after 24 hrs by broth microdilution assay; type: functional; conditions: A3, 24 h; in short: as §3
# Staphylococcus aureus [6] = test: Antibacterial activity against methicillin-resistant Staphylococcus aureus A7 patient isolate after 24 hrs by broth microdilution assay; type: functional; conditions: A7, 24 h; in short: as §3
# Escherichia coli = test: Antibacterial activity against Escherichia coli NCTC 8196 after 24 hrs by broth microdilution assay; type: functional; conditions: NCTC 8196, 24 h; in short: as §2
# Pseudomonas aeruginosa = test: Antibacterial activity against Pseudomonas aeruginosa NCTC 6749 after 24 hrs by broth microdilution assay; type: functional; conditions: NCTC 6749, 24 h; in short: as §2
# Staphylococcus aureus [7] = test: Antibacterial activity against methicillin-resistant Staphylococcus aureus A3 patient isolate incubated for 24 hrs followed by washout measured after 24 hrs by broth microdilution assay; type: functional; conditions: A3, 24 h; in short: as §4
# Candida albicans = test: Antifungal activity against Candida albicans ATCC 10231 after 24 hrs by broth microdilution assay; type: functional; conditions: ATCC 10231, 24 h; in short: as §2
# Staphylococcus aureus [8] = test: Antibacterial activity against methicillin-resistant Staphylococcus aureus D5 patient isolate after 24 hrs by broth microdilution assay; type: functional; conditions: D5, 24 h; in short: as §3
# [9] = Therapeutic index ratio of IC50 for human HUVEC cells to IC50 for human HL60 cells; type: cell-based; conditions: HUVEC cells versus HL60 cells
# [10] = Therapeutic index ratio of IC50 for human HUVEC cells to IC50 for human NALM6 cells; type: cell-based; conditions: HUVEC cells versus NALM6 cells, read-out: Ratio IC50
# [11] = Therapeutic index ratio of IC50 for human HUVEC cells to IC50 for human MCF7 cells; type: cell-based; conditions: HUVEC cells versus MCF7 cells, read-out: Ratio IC50
SMILES,IC50 (HL-60),IC50 (MCF7),IC50 (NALM-6),IC50 (HT-29),IC50 (HUVEC),further results
C=CC1C(=C)C(=O)Oc2cc(OC)cc(OC)c21 (centres undefined),8.4 µM,6.2 µM,9.3 µM,5.9 µM,–,–
C=C1C(=O)Oc2cc(OC)cc(OC)c2C1C (centres undefined),5.2 µM,4.1 µM,6 µM,7.2 µM,–,–
C=C1C(=O)Oc2cc3c(cc2C1CCCC)OCO3 (centres undefined),0.75 µM,0.54 µM,0.6 µM,1.8 µM,–,–
C=C1C(=O)Oc2cc(OC)ccc2C1CCCC (centres undefined),5.4 µM,7.1 µM,6.2 µM,10.2 µM,5.1 µM,MIC (Enterococcus faecalis): 200 µg/mL; MIC (Staphylococcus aureus [1]): 50 µg/mL; MBC (Staphylococcus aureus [2]): 100 µg/mL; MBC (Staphylococcus aureus [3]): 200 µg/mL; MBC (Staphylococcus aureus [4]): 100 µg/mL; MIC (Staphylococcus aureus [5]): 50 µg/mL; MIC (Staphylococcus aureus [6]): 50 µg/mL; MIC (Escherichia coli): > 400 µg/mL; MIC (Pseudomonas aeruginosa): > 400 µg/mL; MBC (Staphylococcus aureus [7]): 100 µg/mL; MIC (Candida albicans): > 400 µg/mL; MIC (Staphylococcus aureus [8]): 50 µg/mL
C=CC1C(=C)C(=O)Oc2ccc3ccccc3c21 (centres undefined),5.7 µM,4.7 µM,6 µM,9.7 µM,6.1 µM,–
C=C1C(=O)Oc2ccc3ccc(O)cc3c2C1CCCC (centres undefined),0.62 µM,1.88 µM,0.56 µM,1.73 µM,–,–
C=C1C(=O)Oc2cc3c(cc2C1C(C)C)OCO3 (centres undefined),3.3 µM,0.87 µM,0.7 µM,1.5 µM,–,–
C=C1C(=O)Oc2cc3c(cc2C1C)OCO3 (centres undefined),59.4 µM,40.9 µM,60.7 µM,38.4 µM,–,–
C=C1C(=O)Oc2ccc3ccccc3c2C1CCCC (centres undefined),0.72 µM,2.75 µM,2.1 µM,2.9 µM,3.83 µM,MIC (Enterococcus faecalis): 25 µg/mL; MIC (Staphylococcus aureus [1]): 6.25 µg/mL; MBC (Staphylococcus aureus [2]): 12.5 µg/mL; MBC (Staphylococcus aureus [3]): 6.25 µg/mL; MBC (Staphylococcus aureus [4]): 6.25 µg/mL; MIC (Staphylococcus aureus [5]): 3.12 µg/mL; MIC (Staphylococcus aureus [6]): 6.25 µg/mL; MIC (Escherichia coli): > 400 µg/mL; MIC (Pseudomonas aeruginosa): > 400 µg/mL; MBC (Staphylococcus aureus [7]): 6.25 µg/mL; MIC (Candida albicans): > 400 µg/mL; MIC (Staphylococcus aureus [8]): 3.12 µg/mL
C=C1C(=O)Oc2ccc3ccc(O)cc3c2C1C (centres undefined),5.81 µM,6.22 µM,5.77 µM,4.3 µM,–,–
C=C1C(=O)Oc2ccc3ccc(O)cc3c2C1C(C)C (centres undefined),0.58 µM,0.36 µM,0.59 µM,0.49 µM,–,–
C=C1C(=O)Oc2cc(OC)cc(OC)c2C1C(C)C (centres undefined),1.3 µM,2.1 µM,3 µM,2.2 µM,–,–
C=C1C(=O)Oc2cc(OC)ccc2C1C (centres undefined),54.5 µM,73 µM,53.6 µM,70 µM,57.4 µM,–
C=C1C(=O)Oc2cc(OC)ccc2C1C(C)C (centres undefined),0.56 µM,0.87 µM,0.85 µM,1.7 µM,3.12 µM,selectivity ratio [9]: 5.6; selectivity ratio [10]: 4; selectivity ratio [11]: 4; MIC (Escherichia coli): > 400 µg/mL; MIC (Pseudomonas aeruginosa): > 400 µg/mL; MIC (Candida albicans): > 400 µg/mL
C=CC1C(=C)C(=O)Oc2cc(OC)ccc21 (centres undefined),51.7 µM,62 µM,56.6 µM,42 µM,57.3 µM,–
C=C1C(=O)Oc2cc(OC)cc(OC)c2C1CCCC (centres undefined),3.4 µM,3.3 µM,4.6 µM,5.2 µM,–,–
C=CC1C(=C)C(=O)Oc2ccc3ccc(O)cc3c21 (centres undefined),3.43 µM,4.8 µM,0.79 µM,6.5 µM,–,–
C=C1C(=O)Oc2ccc3ccccc3c2C1C (centres undefined),4.8 µM,5.17 µM,5.5 µM,7.26 µM,6.69 µM,–
C=CC1C(=C)C(=O)Oc2cc3c(cc21)OCO3 (centres undefined),7.85 µM,9.8 µM,7.82 µM,6.2 µM,–,–
C=C1C(=O)Oc2ccc3ccccc3c2C1C(C)C (centres undefined),0.7 µM,0.48 µM,0.72 µM,2.67 µM,4.03 µM,selectivity ratio [9]: 5.8; selectivity ratio [10]: 5.6; selectivity ratio [11]: 8; MIC (Escherichia coli): > 400 µg/mL; MIC (Pseudomonas aeruginosa): > 400 µg/mL; MIC (Candida albicans): > 400 µg/mL
